Assay results: ChEMBL document CHEMBL1121573, “2-(Aminomethyl)phenols, a new class of saluretic agents. 1. Effects of nuclear substitution” (J Med Chem, 1980)

Assays:
Rattus norvegicus [1] = test: Oral diuretic activity was evaluated by measuring Na+ excretion in Rat at 9 mg/kg after […] (0-5 hr); assay type: ADME, organism-based, Urine; parameters: dose 9 mg/kg; conditions: in vivo, ip
How it was run: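 Female Charles-River rats (150–170 g) were kept overnight on a sugar diet with water ad libitum. Compound was dissolved in DMF, then diluted with water containing Tween 80 (3 drops/100 mL) to a final 4% DMF, and given po in 5.0 mL. Rats were housed three per metabolism cage. Urine from 0–5 h was analysed for Na+, K+ and Cl−, with concurrent placebo controls. Values are mequiv × 100 per cage, geometric mean of three cages per dose.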

Canis familiaris [2] = test: Oral diuretic activity was evaluated by measuring Na+ excretion in dog at 10 mg/kg after ip administration (0-6 hr); assay type: ADME, organism-based, Canis lupus familiaris, Urine; parameters: dose 10 mg/kg, route intraperitoneal; conditions: in vivo
How it was run: (§1)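 Spontaneous urine was pooled with bladder urine collected by catheterization at 6 h. Volume was measured and Na+, K+ and Cl− were determined by standard methods. Values are geometric means.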

Canis familiaris [3] = test: Oral diuretic activity was evaluated by measuring Na+ excretion in dog at 1 mg/kg after ip administration (0-6 hr); assay type: ADME, organism-based, Canis lupus familiaris, Urine; parameters: dose 1 mg/kg, route intraperitoneal; conditions: in vivo; how it was run: as §1
Canis familiaris [4] = test: Oral diuretic activity was evaluated by measuring K+ excretion in dog at 5 mg/kg after ip administration (0-6 hr); assay type: ADME, organism-based, Canis lupus familiaris, Urine; parameters: dose 5 mg/kg, route intraperitoneal; conditions: in vivo; how it was run: as §1
Rattus norvegicus [5] = test: Oral diuretic activity was evaluated by measuring Na+ excretion in Rat at 81 mg/kg […] (0-5 hr); assay type: ADME, organism-based, Urine; parameters: dose 81 mg/kg; conditions: in vivo
Canis familiaris [6] = test: Oral diuretic activity was evaluated by measuring Na+ excretion in dog at 5 mg/kg after ip administration (0-6 hr); assay type: ADME, organism-based, Canis lupus familiaris, Urine; parameters: dose 5 mg/kg, route intraperitoneal; conditions: in vivo; how it was run: as §1
Canis familiaris [7] = test: Salidiuretic activity in dog following i.v. dosing at 5 mg/kg; assay type: functional, Canis lupus familiaris, Urine; parameters: unit not given beside the values; conditions: route intravenous
How it was run: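 Conditioned female mongrel dogs, postabsorptive, got a 500 mL oral water load 1 h before pentobarbital anesthesia (30 mg/kg iv). After replicate 15-min control collections, compound was given as an iv stat injection.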

Rattus norvegicus [8] = test: Oral diuretic activity was evaluated by measuring K+ excretion in Rat at 81 mg/kg after […] (0-5 hr); assay type: ADME, organism-based, Urine; parameters: dose 81 mg/kg
How it was run: (§2)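 Female Charles-River rats (150–170 g) were kept overnight on a sugar diet with water ad libitum. Test substance was dissolved in DMF and diluted with water containing Tween 80 to a final 4% DMF vehicle, then given po in 5.0 mL. Rats were housed three per metabolism cage, and 0–5 h urine was assayed for Na⁺, K⁺ and Cl⁻ alongside concurrent placebo groups. Values are mequiv × 100 per cage, geometric means of three cages per dose.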

Rattus norvegicus [9] = test: Oral diuretic activity was evaluated by measuring K+ excretion in Rat at 9 mg/kg […] (0-5 hr); assay type: ADME, organism-based, Urine; parameters: dose 9 mg/kg; how it was run: as §2
Canis familiaris [10] = test: Oral diuretic activity was evaluated by measuring K+ excretion in dog at 10 mg/kg after ip administration (0-6 hr); assay type: ADME, organism-based, Canis lupus familiaris, Urine; parameters: dose 10 mg/kg, route intraperitoneal; conditions: in vivo; how it was run: as §1
Canis familiaris [11] = test: Oral diuretic activity was evaluated by measuring K+ excretion in dog at 1 mg/kg after ip administration (0-6 hr); assay type: ADME, organism-based, Canis lupus familiaris, Urine; parameters: dose 1 mg/kg, route intraperitoneal; conditions: in vivo; how it was run: as §1
Rattus norvegicus [12] = test: Evaluated for salidiuretic activity measured as sodium ion excretion in Rat, administered orally at a dose of 50 mg/kg; assay type: functional, Urine; parameters: unit not given beside the values; conditions: route oral
How it was run: (§3)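 Female Charles-River rats (150–170 g), overnight on sugar diet with water ad libitum. Compound dissolved in DMF, diluted with water containing Tween 80 (final 4% DMF), given po in 5.0 mL; concurrent vehicle placebo. Three rats per metabolism cage; 0–5 h urine analysed for Na+, K+, Cl-. Values: mequiv × 100 per cage, geometric means of three cages per dose; scored 0–6 by Na+.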

[13] = Compound administered orally at a dose of 5 mg/kg was evaluated for salidiuretic activity measured as sodium ion excretion in Rat; assay type: organism-based; parameters: dose 5 mg/kg; conditions: Urine; how it was run: as §3
Rattus norvegicus [14] = test: Compound administered orally at a dose of 81 mg/kg was evaluated for salidiuretic activity measured as sodium ion excretion in Rat; assay type: ADME, organism-based, Urine; parameters: dose 81 mg/kg, route oral; conditions: in vivo, po; how it was run: as §3
Canis familiaris [15] = test: Oral diuretic activity was evaluated by measuring Cl- excretion in dog at 5 mg/kg after […] (0-6 hr); assay type: ADME, organism-based, Canis lupus familiaris, Urine; parameters: dose 5 mg/kg, route intraperitoneal; conditions: in vivo
Rattus norvegicus [16] = test: Oral diuretic activity was evaluated by measuring K+ excretion in Rat at 27 mg/kg […] (0-5 hr); assay type: ADME, organism-based, Urine; parameters: dose 27 mg/kg; how it was run: as §2
[17] = Evaluated for salidiuretic activity measured as sodium ion excretion in Rat, administered orally at a dose of 16.5 mg/kg; assay type: organism-based; parameters: dose 16.5 mg/kg; conditions: Urine; how it was run: as §3
Rattus norvegicus [18] = test: Oral diuretic activity was evaluated by measuring Cl- excretion in Rat at 27 mg/kg […] (0-5 hr); assay type: ADME, organism-based, Urine; parameters: dose 27 mg/kg; conditions: in vivo
Rattus norvegicus [19] = test: Oral diuretic activity was evaluated by measuring Cl- excretion in Rat at 9 mg/kg […] (0-5 hr); assay type: ADME, organism-based, Urine; parameters: dose 9 mg/kg; conditions: in vivo; how it was run: as §2
Canis familiaris [20] = test: Oral diuretic activity was evaluated by measuring Cl- excretion in dog at 10 mg/kg after […] (0-6 hr); assay type: ADME, organism-based, Canis lupus familiaris, Urine; parameters: dose 10 mg/kg, route intraperitoneal; conditions: in vivo
Rattus norvegicus [21] = test: Maximum fall in mean arterial blood pressure was measured in SH rats when compound was administered at 3.75 mg/kg perorally; assay type: functional; conditions: route oral
Rattus norvegicus [22] = test: Maximum fall in mean arterial blood pressure was measured in SH rats when compound was administered at 30 mg/kg perorally; assay type: functional; conditions: route oral
Rattus norvegicus [23] = test: Maximum fall in mean arterial blood pressure was measured in SH rats when compound was administered at 7.5 mg/kg perorally; assay type: functional; conditions: route oral
Rattus norvegicus [24] = test: Oral diuretic activity was evaluated by measuring Cl- excretion in Rat at 81 mg/kg after po administration (0-5 hr); conditions: in vivo

Diuretic activity (Rattus norvegicus [1]): 0.07 | Diuretic activity (Canis familiaris [2]): 35 | Diuretic activity (Canis familiaris [3]): 11.4 | Diuretic activity (Canis familiaris [4]): 7.3 | Diuretic activity (Rattus norvegicus [5]): 2.44 | Diuretic activity (Canis familiaris [6]): 28.2 | Diuretic activity (Rattus norvegicus [8]): 0.77 | Diuretic activity (Rattus norvegicus [9]): 0.14 | Diuretic activity (Canis familiaris [10]): 8.4 | Diuretic activity (Canis familiaris [11]): 4.1 | Diuretic activity (Rattus norvegicus [14]): 2.9 | Diuretic activity (Canis familiaris [15]): 37 | Diuretic activity (Rattus norvegicus [16]): 0.55 | Diuretic activity (Rattus norvegicus [18]): 2.13 | Diuretic activity (Rattus norvegicus [19]): 0.22 | Diuretic activity (Canis familiaris [20]): 43.8 | Diuretic activity (Rattus norvegicus [24]): 3.7
SMILES: NS(=O)(=O)c1cc(C(=O)O)c(NCc2ccco2)cc1Cl [FUROSEMIDE]
Diuretic activity (Canis familiaris [7]): 250 | Diuretic activity (Rattus norvegicus [12]): 2.4 | Diuretic activity [13]: 0.5 | Diuretic activity [17]: 1.4 | MAP (Rattus norvegicus [21]): 12 mmHg | MAP (Rattus norvegicus [22]): 12 mmHg | MAP (Rattus norvegicus [23]): 10 mmHg
